Laboratory results: ChEMBL document CHEMBL2057182, “Synthesis and biological evaluation of α-methylidene-δ-lactones with 3,4-dihydrocoumarin skeleton” (Bioorg Med Chem, 2012)
≈ marks a conversion by molar mass, not a printed value.

How the values were obtained:
MCF7 = test: Cytotoxicity against human MCF7 cells after 48 hrs by MTT assay; format: functional, cell-based; details: MCF7, 48 h
Outline: (§1)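 ECACC cells; leukemias in RPMI 1640, MCF-7 and HT-29 in DMEM, each with 10% heat-inactivated FBS plus penicillin/streptomycin, 37 °C, 5% CO2. 8 × 10^3 cells/well seeded, compounds added after 24 h at 10^-7 to 10^-3 M (DMSO diluted in medium) for 48 h. MTT 2 h, formazan dissolved in DMSO, A560 against untreated control. IC50 from concentration–response curves, mean ± SD of at least three experiments.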

HL-60 = test: Cytotoxicity against human HL60 cells after 48 hrs by MTT assay; format: functional, cell-based; details: HL-60, 48 h; outline: as §1
HT-29 = test: Cytotoxicity against human HT-29 cells after 48 hrs by MTT assay; format: functional, cell-based; details: HT-29, 48 h; outline: as §1
NALM-6 = test: Cytotoxicity against human NALM6 cells after 48 hrs by MTT assay; format: functional, cell-based; details: NALM-6, 48 h; outline: as §1
HUVEC = test: Cytotoxicity against human HUVEC cells after 48 hrs by MTT assay; format: cell-based
Outline: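 HUVECs cultured as the supplier directs, used at passages 3–8, 37 °C, 5% CO2. Seeded at 8 × 10^3/well, treated after 24 h with compounds at 10^-7 to 10^-3 M (DMSO diluted in complete medium) for 48 h. MTT 2 h, DMSO-solubilized formazan read at 560 nm against untreated cells. IC50 from concentration–response curves, at least three experiments.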

[1] = Therapeutic index ratio of IC50 for human HUVEC cells to IC50 for human NALM6 cells; format: cell-based; details: HUVEC cells versus NALM6 cells, read-out: Ratio IC50
[2] = Therapeutic index ratio of IC50 for human HUVEC cells to IC50 for human MCF7 cells; format: cell-based; details: HUVEC cells versus MCF7 cells, read-out: Ratio IC50
Escherichia coli = test: Antibacterial activity against Escherichia coli NCTC 8196 after 24 hrs by broth microdilution assay; format: functional; details: NCTC 8196, 24 h
Outline: (§2)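 MIC by broth microdilution per CLSI, compounds from 20.0 mg/mL DMSO stocks tested at 3.125–400.0 µg/mL (eight twofold dilutions) in Mueller-Hinton broth or RPMI-1640. MIC is the concentration that inhibits growth during 24 h culture, turbidity equal to blank A600 (0.06). Highest final DMSO 2.0%.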

Pseudomonas aeruginosa = test: Antibacterial activity against Pseudomonas aeruginosa NCTC 6749 after 24 hrs by broth microdilution assay; format: functional; details: NCTC 6749, 24 h; outline: as §2
Candida albicans = test: Antifungal activity against Candida albicans ATCC 10231 after 24 hrs by broth microdilution assay; format: functional; details: ATCC 10231, 24 h; outline: as §2
[3] = Therapeutic index ratio of IC50 for human HUVEC cells to IC50 for human HL60 cells; format: cell-based; details: HUVEC cells versus HL60 cells
Staphylococcus aureus [4] = test: Antibacterial activity against methicillin-sensitive Staphylococcus aureus ATCC 29213 after 24 hrs by broth microdilution assay; format: functional; details: ATCC 29213, 24 h
Outline: (§3)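 Broth microdilution in Mueller-Hinton broth, compounds from 20.0 mg/mL DMSO stocks tested over 3.125–400.0 µg/mL (eight twofold dilutions), DMSO at most 2.0% final. MIC is the lowest concentration inhibiting growth over 24 h culture, with turbidity equal to the A600 of a medium blank (0.06). Run under CLSI guidance with ATCC quality-control strains.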

Staphylococcus aureus [5] = test: Antibacterial activity against methicillin-resistant Staphylococcus aureus A3 patient isolate after 24 hrs by broth microdilution assay; format: functional; details: A3, 24 h; outline: as §3
Staphylococcus aureus [6] = test: Antibacterial activity against methicillin-resistant Staphylococcus aureus A3 patient isolate incubated for 24 hrs followed by washout measured after 24 hrs by broth microdilution assay; format: functional; details: A3, 24 h
Outline: (§4)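 MBC: after the 24 h broth microdilution MIC run (3.125–400.0 µg/mL in Mueller-Hinton broth, DMSO at most 2.0%), 10 µL from the MIC, 2× MIC and 4× MIC wells was subcultured into compound-free broth for 24 h. MBC is the lowest concentration with no visible growth, i.e. at least 99.9% kill of the original inoculum; bactericidal if MBC is at most 4× MIC.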

Staphylococcus aureus [7] = test: Antibacterial activity against methicillin-resistant Staphylococcus aureus D5 patient isolate after 24 hrs by broth microdilution assay; format: functional; details: D5, 24 h; outline: as §3
Staphylococcus aureus [8] = test: Antibacterial activity against methicillin-sensitive Staphylococcus aureus ATCC 29213 incubated for 24 hrs followed by washout measured after 24 hrs by broth microdilution assay; format: functional; details: ATCC 29213, 24 h; outline: as §4
Staphylococcus aureus [9] = test: Antibacterial activity against methicillin-resistant Staphylococcus aureus A7 patient isolate after 24 hrs by broth microdilution assay; format: functional; details: A7, 24 h; outline: as §3
Enterococcus faecalis = test: Antibacterial activity against Enterococcus faecalis ATCC 29212 after 24 hrs by broth microdilution assay; format: functional; details: ATCC 29212, 24 h; outline: as §2
Staphylococcus aureus [10] = test: Antibacterial activity against methicillin-resistant Staphylococcus aureus D5 patient isolate incubated for 24 hrs followed by washout measured after 24 hrs by broth microdilution assay; format: functional; details: D5, 24 h; outline: as §4
Staphylococcus aureus [11] = test: Antibacterial activity against methicillin-resistant Staphylococcus aureus A7 patient isolate incubated for 24 hrs followed by washout measured after 24 hrs by broth microdilution assay; format: functional; details: A7, 24 h; outline: as §4

| Structure (SMILES) | IC50 (MCF7) [µM] | IC50 (HL-60) [µM] | IC50 (HT-29) [µM] | IC50 (NALM-6) [µM] | IC50 (HUVEC) [µM] | also measured |
| --- | --- | --- | --- | --- | --- | --- |
| C=C1C(=O)Oc2ccc3ccc(O)cc3c2C1C (centres undefined) | 6.22 | 5.81 | 4.3 | 5.77 | – | – |
| C=C1C(=O)Oc2cc3c(cc2C1C(C)C)OCO3 (centres undefined) | 0.87 | 3.3 | 1.5 | 0.7 | – | – |
| C=CC1C(=C)C(=O)Oc2cc(OC)ccc21 (centres undefined) | 62 | 51.7 | 42 | 56.6 | 57.3 | – |
| C=C1C(=O)Oc2cc(OC)ccc2C1C(C)C (centres undefined) | 0.87 | 0.56 | 1.7 | 0.85 | 3.12 | selectivity ratio [1]: 4; selectivity ratio [2]: 4; MIC (Escherichia coli): > 400 µg/mL; MIC (Pseudomonas aeruginosa): > 400 µg/mL; MIC (Candida albicans): > 400 µg/mL; selectivity ratio [3]: 5.6 |
| C=C1C(=O)Oc2cc(OC)ccc2C1CCCC (centres undefined) | 7.1 | 5.4 | 10.2 | 6.2 | 5.1 | MIC (Staphylococcus aureus [4]): 50 µg/mL (≈ 203 µM); MIC (Staphylococcus aureus [5]): 50 µg/mL (≈ 203 µM); MBC (Staphylococcus aureus [6]): 100 µg/mL (≈ 406 µM); MIC (Staphylococcus aureus [7]): 50 µg/mL (≈ 203 µM); MBC (Staphylococcus aureus [8]): 100 µg/mL (≈ 406 µM); MIC (Staphylococcus aureus [9]): 50 µg/mL (≈ 203 µM); MIC (Escherichia coli): > 400 µg/mL; MIC (Enterococcus faecalis): 200 µg/mL (≈ 812 µM); MIC (Pseudomonas aeruginosa): > 400 µg/mL; MBC (Staphylococcus aureus [10]): 200 µg/mL (≈ 812 µM); MBC (Staphylococcus aureus [11]): 100 µg/mL (≈ 406 µM); MIC (Candida albicans): > 400 µg/mL |
| C=C1C(=O)Oc2ccc3ccc(O)cc3c2C1CCCC (centres undefined) | 1.88 | 0.62 | 1.73 | 0.56 | – | – |
| C=CC1C(=C)C(=O)Oc2cc3c(cc21)OCO3 (centres undefined) | 9.8 | 7.85 | 6.2 | 7.82 | – | – |
| C=CC1C(=C)C(=O)Oc2cc(OC)cc(OC)c21 (centres undefined) | 6.2 | 8.4 | 5.9 | 9.3 | – | – |
| C=C1C(=O)Oc2ccc3ccccc3c2C1C (centres undefined) | 5.17 | 4.8 | 7.26 | 5.5 | 6.69 | – |
| C=C1C(=O)Oc2ccc3ccccc3c2C1C(C)C (centres undefined) | 0.48 | 0.7 | 2.67 | 0.72 | 4.03 | selectivity ratio [1]: 5.6; selectivity ratio [2]: 8; MIC (Escherichia coli): > 400 µg/mL; MIC (Pseudomonas aeruginosa): > 400 µg/mL; MIC (Candida albicans): > 400 µg/mL; selectivity ratio [3]: 5.8 |
| C=CC1C(=C)C(=O)Oc2ccc3ccc(O)cc3c21 (centres undefined) | 4.8 | 3.43 | 6.5 | 0.79 | – | – |
| C=C1C(=O)Oc2cc(OC)cc(OC)c2C1CCCC (centres undefined) | 3.3 | 3.4 | 5.2 | 4.6 | – | – |
| C=C1C(=O)Oc2ccc3ccccc3c2C1CCCC (centres undefined) | 2.75 | 0.72 | 2.9 | 2.1 | 3.83 | MIC (Staphylococcus aureus [4]): 6.25 µg/mL (≈ 23.5 µM); MIC (Staphylococcus aureus [5]): 3.12 µg/mL (≈ 11.7 µM); MBC (Staphylococcus aureus [6]): 6.25 µg/mL (≈ 23.5 µM); MIC (Staphylococcus aureus [7]): 3.12 µg/mL (≈ 11.7 µM); MBC (Staphylococcus aureus [8]): 12.5 µg/mL (≈ 46.9 µM); MIC (Staphylococcus aureus [9]): 6.25 µg/mL (≈ 23.5 µM); MIC (Escherichia coli): > 400 µg/mL; MIC (Enterococcus faecalis): 25 µg/mL (≈ 93.9 µM); MIC (Pseudomonas aeruginosa): > 400 µg/mL; MBC (Staphylococcus aureus [10]): 6.25 µg/mL (≈ 23.5 µM); MBC (Staphylococcus aureus [11]): 6.25 µg/mL (≈ 23.5 µM); MIC (Candida albicans): > 400 µg/mL |
| C=C1C(=O)Oc2ccc3ccc(O)cc3c2C1C(C)C (centres undefined) | 0.36 | 0.58 | 0.49 | 0.59 | – | – |
| C=C1C(=O)Oc2cc(OC)cc(OC)c2C1C (centres undefined) | 4.1 | 5.2 | 7.2 | 6 | – | – |
| C=C1C(=O)Oc2cc(OC)ccc2C1C (centres undefined) | 73 | 54.5 | 70 | 53.6 | 57.4 | – |
| C=C1C(=O)Oc2cc(OC)cc(OC)c2C1C(C)C (centres undefined) | 2.1 | 1.3 | 2.2 | 3 | – | – |
| C=C1C(=O)Oc2cc3c(cc2C1C)OCO3 (centres undefined) | 40.9 | 59.4 | 38.4 | 60.7 | – | – |
| C=CC1C(=C)C(=O)Oc2ccc3ccccc3c21 (centres undefined) | 4.7 | 5.7 | 9.7 | 6 | 6.1 | – |
| C=C1C(=O)Oc2cc3c(cc2C1CCCC)OCO3 (centres undefined) | 0.54 | 0.75 | 1.8 | 0.6 | – | – |
